# Screens deposited in PubChem by several laboratories.
# Hits are enriched below; roughly 2.5% of the tested compounds scored in any of these assays.
# m5-HT2A agonist = mouse Htr2a agonists via beta-arrestin recruitment, primary screen, cell-based, luminescence; AID 624169, 2012; actives 0.66% (n = 360,000); activation, % at 7.6 µM; 5-hydroxytryptamine receptor 2A (Mus musculus), P35363; CHO-K1 mHTR2A beta-arrestin complementation; percent of 30 µM serotonin response;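 active = activation above a run cutoff, the mean activation of all tested compounds plus 3 SD, cut at about 14% in these data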;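 note: 0% = plate median of compound wells and 100% = 30 µM serotonin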
# Target sequence (P35363 whole entry, looked up): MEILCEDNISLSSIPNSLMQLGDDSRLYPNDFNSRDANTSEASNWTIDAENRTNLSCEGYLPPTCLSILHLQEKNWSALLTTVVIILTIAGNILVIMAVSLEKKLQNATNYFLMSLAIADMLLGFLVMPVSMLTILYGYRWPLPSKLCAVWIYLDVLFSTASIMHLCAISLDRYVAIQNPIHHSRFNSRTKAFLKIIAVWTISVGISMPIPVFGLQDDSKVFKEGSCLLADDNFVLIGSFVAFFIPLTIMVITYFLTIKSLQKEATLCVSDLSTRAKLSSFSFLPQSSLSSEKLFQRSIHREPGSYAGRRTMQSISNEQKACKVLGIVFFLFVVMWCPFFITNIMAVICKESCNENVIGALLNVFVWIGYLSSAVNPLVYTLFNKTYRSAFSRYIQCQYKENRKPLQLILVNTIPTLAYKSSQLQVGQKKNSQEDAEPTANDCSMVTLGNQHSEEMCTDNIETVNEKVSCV
# dFosB activator = activators of delta FosB homodimer, primary screen, biochemical, fluorescence polarization, TAMRA-CDK5 oligo, single point | Protein FosB (Mus musculus), P13346 | activation, % at 25 µM | AID 493131, 2011 | purified delta FosB; percent of positive-control signal above neutral wells | actives 0.99% (n = 340,000);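 active = mean activation above about 17%, with every replicate also reaching it, limit read from the data, passing the limit was not always enough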
# VIM-2 inhibitor = VIM-2 metallo-beta-lactamase inhibitors, primary screen, biochemical, epi-absorbance readout, Pseudomonas aeruginosa enzyme | purified VIM-2, nitrocefin hydrolysis, epi-absorbance fluorescence | inhibition, % at 5.6 µM | actives 0.89% (n = 290,000);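 active = inhibition above the mean of all tested compounds plus 3 SD, cutoff set per screening run, cut at about 7.5% in these data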;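 note: red hydrolysis product quenches plate fluorescence so inhibitors raise well fluorescence; 0% = enzyme with DMSO and 100% = DMSO without enzyme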
# IMP-1 inh = IMP-1 metallo-beta-lactamase inhibitors, primary screen, biochemical, epi-absorbance readout, Pseudomonas aeruginosa enzyme | actives 0.45% (n = 290,000) | inhibition, % at 5.6 µM | purified IMP-1, nitrocefin hydrolysis, epi-absorbance fluorescence | metallo-beta-lactamase IMP-1 (Pseudomonas aeruginosa) | AID 1556, 2009;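 active = inhibition above the mean plus 3 SD of all compounds in the same screening run, cut at about 4.5% in these data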;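 note: 0% = IMP-1 with DMSO and 100% = DMSO wells lacking enzyme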
#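 Assay system: purified recombinant IMP-1 beta-lactamase. Input: IMP-1 0.2 nM before substrate addition. Buffer or medium: Zinc- and detergent-supplemented HEPES buffer, pH 7.1. Schedule: 25 °C, 15 min preincubation, 25 min reaction. Signal: Epi-absorbance fluorescence, 480 nm excitation, 530 nm emission. Evaluation: percent inhibition from optical density relative to buffer-blank wells.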
# MOR ag counter = OPRM1 agonists via beta-arrestin recruitment, confirmation, counter-screen for mouse HTR2A agonist project, cell-based, luminescence, single concentration. shares compounds with m5-HT2A agonist. U2OS OPRM1 beta-arrestin PathHunter; DMSO 0%, DAMGO 9.3 µM 100%. activation, % at 9.3 µM. actives 5.3% (n = 2,300);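 active = mean activation above the mean of DMSO-only wells plus 3 SD, cut at about 0.5% in these data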
# m5-HT2A ag conf = mouse HTR2A agonists, beta-arrestin recruitment, confirmation, cell-based, luminescence, CHO-K1 PathHunter, triplicate; activation, % at 7.6 µM; shares compounds with m5-HT2A agonist; actives 19% (n = 2,300); DMSO 0%, 30 µM serotonin 100%;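 active = mean activation across triplicates above the hit threshold derived in the original primary screen, cut at about 15% in these data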
# * = called active by the depositor; / = not tested or not shown.
SMILES,m5-HT2A agonist,dFosB activator,VIM-2 inhibitor,IMP-1 inh,MOR ag counter,m5-HT2A ag conf
O=C(/C=C/c1ccc([N+](=O)[O-])cc1)N1CCN(S(=O)(=O)c2ccccc2)CC1,18*,-10,/,/,0,-4
COc1cccc(-c2cc(N3CCN(C(=O)c4ccoc4)CC3)n3nc(-c4cccc(Cl)c4)cc3n2)c1,16*,/,/,/,-1,-1
Cc1ccc(/C=N/Nc2cc(C)nc(N3CCOCC3)n2)cc1,0,-2,-2,-3,/,/
FC(F)(F)c1cc(-c2cccs2)nc(-n2cc(Br)cn2)n1,-2,-6,1,-3,/,/
COc1cc(C=O)ccc1OC(=O)c1cccnc1,4,-4,-1,-3,/,/
Cc1nnc(NC(=O)C2(c3ccccc3)CCOCC2)s1,2,6,-3,-7,/,/
COC(=O)CNC(=O)c1cc(-c2ccncc2)nc2ccc(C)cc12,/,-15,-1,0,/,/
O=C(CSc1nnc(C2CC2)n1C1CC1)N1CCN(c2ccc(O)cc2)CC1,-3,/,/,/,/,/
N/C(=N\OC(=O)c1ccccc1Cl)c1cccc([N+](=O)[O-])c1,15*,3,-1,-1,0,-6
Cc1cc(OC(=O)c2cccc(F)c2)c([N+](=O)[O-])c(=O)[nH]1,15*,-6,-2,-2,0,-3
C[C@@H]1c2ccccc2N2C[C@H](Cc3ccc(C(=O)c4ccccc4)cc3)C[C@@H]12,16*,/,/,/,0,-5
CN(Cc1ccc(OCC(O)CN(C)Cc2ccccc2)cc1)Cc1nccn1C (stereo not drawn),2,-6,1,0,/,/
C[C@H](NC(=O)c1ccco1)C(=O)OCC(=O)N1CC(=O)Nc2ccccc21,-3,-1,/,/,/,/
Cc1cccc(NS(=O)(=O)c2ccc(C(=O)N3CCN(c4ccccc4O)CC3)cc2)c1C,16*,-8,1,0,0.5*,5
COc1cccc(NC(=O)Cn2nnc(C(=O)Nc3ccccc3)c2N)c1,1,1,-1,-2,/,/
Cn1c(N)c(C(=O)CSc2nnc(C3CC3)n2-c2ccccc2)c(=O)n(C)c1=O,10,-6,/,/,/,/
OC(c1cc(C(F)(F)F)nc2c(C(F)(F)F)cccc12)C1CCCCN1 (stereo not drawn),31*,-115,/,/,1.3*,14
CCN1C(=O)[C@H]2[C@@H](c3ccc(Cl)cc3)N3C(=O)CN(CC4CC4)C(=O)[C@@]3(C)[C@H]2C1=O,2,-2,0,1,/,/
CCc1cc(C(=O)N2CCCC(C(=O)c3ccc(C(F)(F)F)cc3)C2)n(C)n1 (stereo not drawn),1,-1,-4,-1,/,/
S=c1[nH]nc(-c2ccc(Br)cc2)n1Cc1ccco1,11,-3,2,-3,/,/
Cc1nc2ccc(S(=O)(=O)CCC(=O)NCc3ccc(Cl)cc3)cc2s1,21*,/,/,/,0,-1
CCOc1cc(-c2c(C)c(C)nc(N)c2C#N)ccc1O,15*,3,3,-5,0,24*
NC(=O)C1(C(N)=O)OC1c1ccc(Cl)c(Cl)c1 (stereo not drawn),0,2,-2,-4,/,/
C#C[C@]1(O)CCC2C3CCC4=CC(=O)CC[C@@H]4C3CC[C@@]21C (stereo partly drawn),15*,5,-1,-2,-1,4
Clc1ncc(CN2CCN(c3ccccc3)CC2)s1,31*,1,-1,-1,-1,84*
Cc1ccc2nc3c(cc(C(=O)NCC4CCCO4)n3C)c(=O)n2c1 (stereo not drawn),/,/,1,-2,/,/
COc1cccc(OC)c1C(=O)Nc1ccc(C(=O)c2ccncc2)cc1,19*,0,/,/,0,-3
CC(Oc1ccc2c(-c3ccccc3)cc(=O)oc2c1)C(=O)NCCN1CCOCC1 (stereo not drawn),-7,-10,0,-3,/,/
